Results taken from ChEMBL document CHEMBL4837220, “Development of tricyclic N-benzyl-4-hydroxybutanamide derivatives as inhibitors of GABA transporters mGAT1-4 with anticonvulsant, antinociceptive, and antidepressant activity” (Eur J Med Chem, 2021).
The source made the active and inactive calls.

Tests used:
GABA transporter 4 = biological target: T1, GABA transporter 4 (Mus musculus, UniProt P31650); test: Inhibition of mouse GAT4 expressed in human HEK293 cell line assessed as inhibition of [3H]GABA uptake measured after 40 mins by […]; type: cell-based
T1 sequence (P31650 whole entry): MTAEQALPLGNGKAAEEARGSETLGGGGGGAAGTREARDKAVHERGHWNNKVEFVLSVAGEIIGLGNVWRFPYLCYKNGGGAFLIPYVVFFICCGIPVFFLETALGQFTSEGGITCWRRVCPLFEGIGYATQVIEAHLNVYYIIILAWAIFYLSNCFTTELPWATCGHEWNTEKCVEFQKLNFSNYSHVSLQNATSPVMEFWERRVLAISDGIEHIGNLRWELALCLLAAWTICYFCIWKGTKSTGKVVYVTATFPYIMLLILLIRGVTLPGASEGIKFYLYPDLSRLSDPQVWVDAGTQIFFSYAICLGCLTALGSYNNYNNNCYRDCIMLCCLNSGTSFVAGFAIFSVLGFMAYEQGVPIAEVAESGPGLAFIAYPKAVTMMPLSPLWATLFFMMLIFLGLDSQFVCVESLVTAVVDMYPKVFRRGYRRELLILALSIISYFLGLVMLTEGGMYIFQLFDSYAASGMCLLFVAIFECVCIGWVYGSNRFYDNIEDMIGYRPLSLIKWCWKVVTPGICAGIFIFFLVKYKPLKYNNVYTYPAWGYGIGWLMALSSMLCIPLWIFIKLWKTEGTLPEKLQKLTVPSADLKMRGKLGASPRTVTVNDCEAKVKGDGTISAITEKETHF

Mus musculus [1] = test: Antidepressant activity in Albino Swiss (CD-1) mouse assessed as reduction in immobility time at 8 mg/kg, ip measured for last 4 mins of 6 mins test by forced swim test relative to control; type: functional
Mus musculus [2] = test: Anticonvulsant activity in CD-1 mouse assessed as elevation of seizure threshold at 100 mg/kg, ip measured by electroconvulsive threshold test relative to control; type: functional
Mus musculus [3] = test: Anticonvulsant activity in Albino Swiss (CD-1) mouse model of pilocarpine-induced status epilepticus assessed as reduction in latency to occurrence of status epilepticus at 100 mg/kg, […]; type: functional, organism-based
Mus musculus [4] = test: Anxiolytic-like activity in Albino Swiss (CD-1) mouse assessed as increase in time spent in open arm at 30 mg/kg, ip measured for 5 mins by elevated plus maze test; type: functional, organism-based
Method in brief: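 Male CD-1 mice were dosed i.p. 60 min before test. Each was placed in the centre of the plus maze facing a closed arm and video-recorded for 5 min. Measures were time in open arms and % open-arm entries of all entries. Analysis by one-way ANOVA with Dunnett; n = 7–10.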

[5] = Hepatotoxicity in human HepG2 cells at 50 uM incubated for 72 hrs by MTS assay; type: cell-based; settings: hepg2, 72 h
Method in brief: (§1)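 Cells (HEK-293 or HepG2) were seeded at 0.7×10^4 per well and grown at 37 °C, 5% CO₂. Compounds at 0.1–100 µM were added in quadruplicate for 72 h, with 1% DMSO in medium as control. Viability was read by MTS absorbance at 492 nm. Analysis by one-way ANOVA with Bonferroni.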

[6] = biological target: Sodium- and chloride-dependent GABA transporter 1 (Mus musculus) (UniProt P31648); test: Residual NO711 binding to mouse GAT1 expressed in human HEK293 cell line at 100 uM by MS binding assay relative to control
Mus musculus [7] = test: Anticonvulsive activity in Albino Swiss (CD-1) mouse assessed as protection against pentylenetetrazole-induced seizure at 100 mg/kg, ip administered 60 mins prior to pentylenetetrazole challenge and measured for 30 mins; type: functional, organism-based
Method in brief: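 Male CD-1 mice were given test compound or vehicle i.p. and 60 min later PTZ 100 mg/kg s.c. Mice were observed singly for 30 min, recording latency to first seizure episode and number of seizure episodes. Analysis by one-way ANOVA with Dunnett; n = 10–12.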

Mus musculus [8] = test: Antidepressant-like activity in C57BL/6J mouse assessed as decrease in immobility time at 30 mg/kg, ip measured during last 4 mins of 6 mins test by tail suspension test
Mus musculus [9] = test: Anxiolytic-like activity in Albino Swiss (CD-1) mouse at 30 mg/kg, ip by four plate test; type: functional, organism-based
Method in brief: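 Male CD-1 mice were dosed i.p. 60 min before test. After 15 s habituation on a four-plate floor, a 60 s test followed. Each plate-to-plate crossing triggered a 0.8 mA, 0.5 s shock. The number of punished crossings was counted. Analysis by one-way ANOVA with Dunnett.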

[10] = biological target: T2, Sodium- and chloride-dependent GABA transporter 1 (Mus musculus, UniProt P31648); test: Inhibition of mouse GAT1 expressed in human HEK293 cell line assessed as inhibition of [3H]GABA uptake measured after 40 mins by […]; type: cell-based
Mus musculus [11] = test: Antinociceptive activity in Albino Swiss (CD-1) mouse model of formalin-induced paw edema at 30 mg/kg, ip pre-treated for 30 mins followed by formalin-stimulation and measured for 15 to 30 mins by formalin test
Mus musculus [12] = test: Anticonvulsant activity in Albino Swiss (CD-1) mouse assessed as tonic seizures at 100 mg/kg, ip measured after 0.2 secs by maximal electroshock seizure test; type: functional; settings: time 0.2 sec, 5.556e-05 h
Method in brief: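 Male CD-1 mice (18–22 g), dosed i.p. 60 min before test. A 25 mA, 0.2 s stimulus was given via auricular electrodes. Endpoint was tonic hind limb extension, expressed as % of mice with extension per group; n = 6.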

[13] = Hepatotoxicity in human HepG2 cells at 100 uM incubated for 72 hrs by MTS assay; type: cell-based; settings: hepg2, 72 h; method in brief: as §1
[14] = Hepatotoxicity in human HepG2 cells at 25 uM incubated for 72 hrs by MTS assay; type: cell-based; settings: hepg2, 72 h; method in brief: as §1
[15] = Effect on locomotor activity in Albino Swiss (CD-1) mouse at 30 mg/kg, ip after 24 to 30 mins; type: ADME, organism-based; settings: in vivo, time 24-30 min
Method in brief: (§2)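 Male CD-1 mice were habituated to activity cages for 15 min, then dosed i.p. 60 min before test. Light-beam crossings were counted over 30 min in 6-min bins (0–30 min). Analysis by repeated measures ANOVA with Bonferroni.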

HEK293 = test: Cytotoxicity in human HEK293 cells assessed as reduction in cell viability at 1 uM incubated for 72 hrs by MTS assay; type: cell-based; settings: hek293, 72 h; method in brief: as §1
GABA transporter 2 = biological target: T3, GABA transporter 2 (Mus musculus, UniProt P31651); test: Inhibition of mouse GAT2 expressed in human HEK293 cell line assessed as inhibition of [3H]GABA uptake measured after 40 mins by […]; type: cell-based
T3 sequence (P31651 whole entry): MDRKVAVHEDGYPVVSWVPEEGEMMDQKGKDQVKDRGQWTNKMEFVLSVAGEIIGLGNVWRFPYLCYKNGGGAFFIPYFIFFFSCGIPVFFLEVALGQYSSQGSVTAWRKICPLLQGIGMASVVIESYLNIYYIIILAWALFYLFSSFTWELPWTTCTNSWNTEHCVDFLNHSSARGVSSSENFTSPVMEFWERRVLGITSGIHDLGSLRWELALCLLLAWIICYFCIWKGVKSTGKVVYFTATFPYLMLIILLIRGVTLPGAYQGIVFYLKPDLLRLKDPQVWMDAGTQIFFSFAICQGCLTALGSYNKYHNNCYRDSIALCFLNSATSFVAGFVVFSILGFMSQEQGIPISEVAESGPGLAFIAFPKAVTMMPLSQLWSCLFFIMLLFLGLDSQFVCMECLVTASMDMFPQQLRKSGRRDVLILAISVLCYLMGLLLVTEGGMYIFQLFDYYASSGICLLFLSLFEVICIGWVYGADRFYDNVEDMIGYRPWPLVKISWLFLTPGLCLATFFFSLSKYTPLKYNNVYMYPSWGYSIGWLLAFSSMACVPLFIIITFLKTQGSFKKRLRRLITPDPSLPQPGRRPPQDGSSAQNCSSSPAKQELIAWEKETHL

Mus musculus [16] = test: Antidepressant activity in CD-1 mouse assessed as reduction in immobility time at 30 mg/kg, ip measured for last 4 mins of 6 mins test by forced swim test; type: functional, organism-based
Method in brief: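 Male CD-1 mice, dosed i.p. 60 min before test. Mice were placed singly in cylinders with 10 cm water at 23–25 °C. Immobility (passive floating) was scored during the final 4 min of a 6-min session. Analysis by one-way ANOVA with Dunnett versus vehicle.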

Mus musculus [17] = test: Antinociceptive activity in Albino Swiss (CD-1) mouse model of formalin-induced paw edema assessed as reduction in duration of nocifensive response by measuring licking/biting time at 30 mg/kg, ip pre-treated for 30 mins followed by formalin-stimulation and measured up to 5 mins; type: functional, organism-based
[18] = Effect on locomotor activity in Albino Swiss (CD-1) mouse at 30 mg/kg, ip; type: ADME, organism-based; settings: in vivo; method in brief: as §2
[19] = biological target: T2, Sodium- and chloride-dependent GABA transporter 1; test: Inhibition of NO711 binding to mouse GAT1 expressed in human HEK293 cell line by MS binding assay
Mus musculus [20] = test: Antidepressant activity in Albino Swiss (CD-1) mouse assessed as reduction in immobility time at 30 mg/kg, ip measured for last 4 mins of 6 mins test by forced swim test relative to control; type: functional; parameters: scale not given: the % may be the effect or the level left

IC50 (GABA transporter 4) [µM]	residual activity [6] [%]	IC50 [10] [µM]	IC50 (GABA transporter 2) [µM]	SMILES	Activity (Mus musculus [1])	Activity (Mus musculus [2]) [%]	Activity (Mus musculus [3])	Activity (Mus musculus [4])	Activity [5]	Activity (Mus musculus [8])	Activity (Mus musculus [9])	Activity (Mus musculus [11])	Activity (Mus musculus [12]) [%]	Activity [13]	Activity [14]	Activity (HEK293)	also measured
9.55	75	21.9	15.5	CN(CCC=C1c2ccccc2C=Cc2ccccc21)C(CCO)C(=O)NCc1ccccc1 (centres undefined)	Dose-Dependent Effect	43	inactive	inactive	Toxic	Active	inactive	Active	83	Toxic	Non-Toxic	Non-Toxic	Activity (Mus musculus [7]): inactive; Activity [15]: Non-Toxic
10.7	53	14.1	4.57	Cc1ccc(CNC(=O)C(CCO)N(C)CCC=C2c3ccccc3CCc3ccccc32)cc1 (centres undefined)	–	90	Active	inactive	Toxic	Active	inactive	Active	83	Toxic	Non-Toxic	Non-Toxic	Activity (Mus musculus [16]): Active; Activity (Mus musculus [17]): Active; Activity [18]: Non-Toxic
–	–	–	–	Cc1ccsc1C(=CCCN1CCC[C@@H](C(=O)O)C1)c1sccc1C [TIAGABINE]	59%	–	–	–	–	–	–	–	–	–	–	–	pKi [19]: 7.43; Activity (Mus musculus [20]): 97.4%
